This is an account of results in ChEMBL document CHEMBL2375253, “Discovery of novel 2,6-disubstituted pyridazinone derivatives as acetylcholinesterase inhibitors” (Eur J Med Chem, 2013).

The target of one assay is T1, Acetylcholinesterase (Rattus norvegicus, UniProt P37136).
T1 sequence (P37136 whole entry): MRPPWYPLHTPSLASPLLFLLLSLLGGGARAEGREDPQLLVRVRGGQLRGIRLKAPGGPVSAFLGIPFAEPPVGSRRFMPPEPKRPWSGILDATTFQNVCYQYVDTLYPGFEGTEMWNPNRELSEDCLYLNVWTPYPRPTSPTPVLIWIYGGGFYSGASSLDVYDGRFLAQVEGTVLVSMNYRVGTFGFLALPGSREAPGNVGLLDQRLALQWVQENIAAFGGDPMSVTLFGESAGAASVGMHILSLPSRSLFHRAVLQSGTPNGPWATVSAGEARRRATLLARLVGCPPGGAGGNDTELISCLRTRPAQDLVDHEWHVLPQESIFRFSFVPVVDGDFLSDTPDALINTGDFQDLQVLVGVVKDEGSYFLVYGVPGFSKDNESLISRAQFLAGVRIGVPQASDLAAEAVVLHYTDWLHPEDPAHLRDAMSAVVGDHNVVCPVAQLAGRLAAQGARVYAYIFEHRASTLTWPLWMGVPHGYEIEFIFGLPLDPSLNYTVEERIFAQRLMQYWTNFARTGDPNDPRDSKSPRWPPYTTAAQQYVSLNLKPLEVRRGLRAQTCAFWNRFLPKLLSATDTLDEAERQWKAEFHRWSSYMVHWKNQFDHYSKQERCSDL
Kind of assay: Inhibition of AChE in rat cerebral cortex homogenates using acetylthiocholine iodide as substrate after 8 mins by Ellman's spectrophotometric method. The assay is classed as tissue-based. An outline of the steps: (§1)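 Ellman colorimetric assay. Compounds were dissolved in DMSO to 10 mM and diluted in double-distilled water. Each mixture held compound, phosphate buffer ([…]) and enzyme with substrate. For AChE, rat cerebral cortex homogenate was used with acetylthiocholine iodide (2 mM solution). For BuChE, rat serum was used with S-butyrylthiocholine iodide (2 mM solution). Incubated 8 min, stopped with 3% SDS, then 0.2% DTNB added. Absorbance read at 440 nm, duplicates.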
On the technique in general: In Ellman's method for cholinesterases, released thiocholine reacts with DTNB.

For another assay, the target named is Butyrylcholinesterase (Rattus norvegicus, UniProt Q9JKC1). Briefly: Inhibition of rat serum BuChE using S-butyrylthiocholine iodide as substrate after 8 mins by Ellman's spectrophotometric method. Summed up:
as §1

For another assay, the species on record is Rattus norvegicus. Briefly: Selectivity ratio of IC50 for rat serum BuChE to IC50 for AChE in rat cerebral cortex homogenates. The assay is classed as tissue-based.

Each structure is given as a SMILES string.

Chain of Butyrylcholinesterase (Q9JKC1 whole entry): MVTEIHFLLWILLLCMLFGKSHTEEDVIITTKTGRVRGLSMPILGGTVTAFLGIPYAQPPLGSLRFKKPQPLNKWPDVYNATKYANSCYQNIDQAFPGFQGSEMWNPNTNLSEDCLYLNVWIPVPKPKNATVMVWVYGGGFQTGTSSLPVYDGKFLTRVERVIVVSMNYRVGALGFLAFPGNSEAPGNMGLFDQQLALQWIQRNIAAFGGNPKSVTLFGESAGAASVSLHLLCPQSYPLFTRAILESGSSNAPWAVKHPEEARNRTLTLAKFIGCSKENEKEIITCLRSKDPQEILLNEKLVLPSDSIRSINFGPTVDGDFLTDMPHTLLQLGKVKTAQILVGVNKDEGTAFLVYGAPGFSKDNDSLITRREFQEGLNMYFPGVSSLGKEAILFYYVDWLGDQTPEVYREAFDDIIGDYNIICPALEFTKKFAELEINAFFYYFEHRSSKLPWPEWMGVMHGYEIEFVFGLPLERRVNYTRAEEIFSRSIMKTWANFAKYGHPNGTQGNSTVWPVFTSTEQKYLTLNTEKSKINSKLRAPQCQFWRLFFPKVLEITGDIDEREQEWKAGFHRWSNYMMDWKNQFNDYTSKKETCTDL

On to `CCN(CC)C(=O)C1CCN(C(=O)Nc2cccc(Cn3nc(-c4ccc(C)cc4)ccc3=O)c2)CC1`, for which the IC50 (as a rule, the concentration needed to halve the response being measured) on Acetylcholinesterase (read-out: IC50) was found to be 2010 nM.

For the compound `CCN(CC)C(=O)C1CCN(C(=O)Nc2cccc(Cn3nc(Nc4cccc(C)c4)ccc3=O)c2)CC1`, the concentration for half-maximal inhibition (IC50) on Acetylcholinesterase (read-out: IC50) is 1420 nM.

In the case of `CCN(C)C(=O)C1CCN(C(=O)Nc2cccc(Cn3nc(Nc4ccccc4C)ccc3=O)c2)CC1`, the IC50 against Butyrylcholinesterase was more than 40000 nM; on Acetylcholinesterase (read-out: IC50) it was 473 nM. Besides, the Ratio IC50 in the assay filed under Rattus norvegicus is more than 84.

On to `CCc1ccccc1Nc1ccc(=O)n(Cc2cccc(NC(=O)N3CCC(C(=O)N(CC)CC)CC3)c2)n1`, for which the 50% inhibitory concentration (IC50) on Acetylcholinesterase (read-out: IC50) worked out at 188 nM.

Regarding `CCN(CC)C(=O)C1CCN(C(=O)Nc2cccc(Cn3ncccc3=O)c2)CC1`, on Acetylcholinesterase (read-out: IC50), the IC50 was 4900 nM.

For the compound `Cc1ccccc1Nc1ccc(=O)n(Cc2cccc(NC(=O)N3CCC(C(=O)N(C(C)C)C(C)C)CC3)c2)n1`, the IC50 on Acetylcholinesterase (read-out: IC50) was 116 nM.

As to `CCN(CC)C(=O)C1CCN(C(=O)Nc2cccc(Cn3nc(Nc4ccc(C(F)(F)F)cc4)ccc3=O)c2)CC1`, the half-maximal inhibitory concentration (IC50) at Acetylcholinesterase (read-out: IC50) turned out to be 4840 nM.

For the compound `CCN(CC)C(=O)C1CCN(C(=O)Nc2cccc(Cn3nc(Nc4cccc5ccccc45)ccc3=O)c2)CC1`, on Acetylcholinesterase (read-out: IC50), the IC50 stood at 126 nM.

For `CCN(CC)C(=O)C1CCN(C(=O)Nc2cccc(Cn3nc(Nc4ccccc4)ccc3=O)c2)CC1`, the 50% inhibitory concentration (IC50) at Butyrylcholinesterase is more than 40000 nM; at Acetylcholinesterase (read-out: IC50) it was 3280 nM. Besides, the Ratio IC50 in the assay filed under Rattus norvegicus is more than 12.

`c1ccc(CN2CCC(CCNc3cc4c(nn3)-c3ccccc3CC4)CC2)cc1`: the IC50 at Acetylcholinesterase (read-out: IC50) was determined as 39 nM.

Take `c1ccc(CN2CCC(CCN=c3cc4c(n[nH]3)-c3ccccc3C4)CC2)cc1`: the half-maximal inhibitory concentration (IC50) at Acetylcholinesterase (read-out: IC50) worked out at 10 nM.

For `CCN(CC)C(=O)C1CCN(C(=O)Nc2cccc(Cn3nc(Nc4ccccc4C(C)C)ccc3=O)c2)CC1`, on Acetylcholinesterase (read-out: IC50), the IC50 stood at 1500 nM.

With `CCN(CC)C(=O)C1CCN(C(=O)Nc2cccc(Cn3nc(-c4cccc(Br)c4)ccc3=O)c2)CC1`, the IC50 on Acetylcholinesterase (read-out: IC50) was 623 nM.

In the case of `CCN(CC)C(=O)C1CCN(C(=O)Nc2cccc(Cn3nc(-c4cccc(C#N)c4)ccc3=O)c2)CC1`, the concentration for half-maximal inhibition (IC50) on Acetylcholinesterase (read-out: IC50) amounted to 220 nM.

`CCN(CC)C(=O)C1CCN(C(=O)Nc2cccc(Cn3nc(Nc4ccccc4C)ccc3=O)c2)CC1`: the concentration for half-maximal inhibition (IC50) at Butyrylcholinesterase is more than 40000 nM; at Acetylcholinesterase (read-out: IC50), 49 nM. Further, the Ratio IC50 in the assay listed under Rattus norvegicus was more than 816.

`CCN(CC)C(=O)C1CCN(C(=O)Nc2cccc(Cn3nc(Nc4c(C)cccc4C)ccc3=O)c2)CC1`: on Acetylcholinesterase (read-out: IC50), the IC50 worked out at 607 nM.

As for `CCN(CC)C(=O)C1CCN(C(=O)Nc2cccc(Cn3nc(-c4ccc5ccccc5c4)ccc3=O)c2)CC1`, the IC50 on Acetylcholinesterase (read-out: IC50) came out at 462 nM.

As for `CCN(CC)C(=O)C1CCN(C(=O)Nc2cccc(Cn3nc(Nc4cccc(C(F)(F)F)c4)ccc3=O)c2)CC1`, the IC50 at Acetylcholinesterase (read-out: IC50) came to 135 nM.

Consider `CCN(CC)C(=O)C1CCN(C(=O)Nc2cccc(Cn3nc(-c4cccc(Cl)c4)ccc3=O)c2)CC1`, for which, on Acetylcholinesterase (read-out: IC50), the IC50 is 648 nM.

Consider `CCN(C(=O)C1CCN(C(=O)Nc2cccc(Cn3nc(Nc4ccccc4C)ccc3=O)c2)CC1)C(C)C`, for which the IC50 against Butyrylcholinesterase amounted to 5500 nM; on Acetylcholinesterase (read-out: IC50) it was 28 nM. Further, in the assay listed under Rattus norvegicus, the Ratio IC50 worked out at 196.

`CCN(CC)C(=O)C1CCN(C(=O)Nc2cccc(Cn3nc(-c4ccccc4C)ccc3=O)c2)CC1`: the IC50 on Acetylcholinesterase (read-out: IC50) worked out at 2610 nM.

Consider `Cc1ccccc1Nc1ccc(=O)n(Cc2cccc(NC(=O)N3CCC(C(=O)N(C)C(C)C)CC3)c2)n1`, for which the IC50 on Butyrylcholinesterase came out at 10000 nM; at Acetylcholinesterase (read-out: IC50) it was 46 nM. Also, the Ratio IC50 in the assay filed under Rattus norvegicus worked out at 217.

Take `CCN(CC)C(=O)C1CCN(C(=O)Nc2cccc(Cn3nc(Nc4ccc(C)cc4)ccc3=O)c2)CC1`: on Acetylcholinesterase (read-out: IC50), the IC50 stood at 19800 nM.

As to `Cc1ccccc1Nc1ccc(=O)n(Cc2cccc(NC(=O)N3CCC(C(=O)N4CCOCC4)CC3)c2)n1`, the IC50 entry against Acetylcholinesterase was “Not Active”.

As for `CCN(CC)C(=O)C1CCN(C(=O)Nc2cccc(Cn3nc(-c4cccc5ccccc45)ccc3=O)c2)CC1`, the half-inhibitory concentration (IC50) is more than 40000 nM on Butyrylcholinesterase and 188 nM at Acetylcholinesterase (read-out: IC50). In addition, the Ratio IC50 in the assay filed under Rattus norvegicus is more than 212.

On to `CCN(CC)C(=O)C1CCN(C(=O)Nc2cccc(Cn3nc(-c4cccc(C)c4)ccc3=O)c2)CC1`, for which the concentration for half-maximal inhibition (IC50) at Acetylcholinesterase (read-out: IC50) is 746 nM.

`CCN(CC)C(=O)C1CCN(C(=O)Nc2cccc(Cn3nc(Nc4ccccc4C(F)(F)F)ccc3=O)c2)CC1`: the half-maximal inhibitory concentration (IC50) at Acetylcholinesterase (read-out: IC50) stood at 119 nM.

For `Cc1ccccc1Nc1ccc(=O)n(Cc2cccc(NC(=O)N3CCC(C(=O)N(C)C)CC3)c2)n1`, the concentration for half-maximal inhibition (IC50) on Acetylcholinesterase (read-out: IC50) turned out to be 7600 nM.

On to `CCN(CC)C(=O)C1CCN(C(=O)Nc2cccc(Cn3nc(-c4ccccc4)ccc3=O)c2)CC1`, for which the results for the IC50 against Butyrylcholinesterase and on Acetylcholinesterase (read-out: IC50) were more than 40000 nM and 1660 nM, respectively. Also, in the assay listed under Rattus norvegicus, the Ratio IC50 was more than 24.
